7 compounds from ChEMBL document CHEMBL1126742, “Syntheses of 5'-substituted analogues of carbocyclic 3-deazaadenosine as potential antivirals” (J Med Chem, 1993) can be followed below.

Assay [1] has as its system Vero. As to the kind of experiment: Minimum toxic concentration against vaccinia virus (vero cell line). The format is functional, Chlorocebus sabaeus. The gist of the method: (§1)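 Host-cell toxicity was measured alongside the antiviral test. MTC is the lowest concentration of test compound giving a 50% reduction in percent survival of viable host cells.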
Assay [2] relates to Vero. Nature of the assay: Inhibitory concentration (reduction in cytopathic effect) against vaccinia virus (vero cell line). The format is functional, cell-based. The following applies: Chlorocebus sabaeus. Put shortly:
(§2)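 Antiviral activity was scored as inhibition of virus cytopathic effect (CPE) in the named host cells. IC50 is the drug concentration giving a 50% reduction in virus CPE.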

The subject of assay [3] is Vero. Nature of the assay: Virus rating against vaccinia virus ( vero cell line). The format is functional, Chlorocebus sabaeus. The gist of the method: (§3)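 The virus rating is computed from CPE-inhibition data by the Huffman and Sidwell method. VR > 1 means definite to moderate activity; VR < 0.5 means no significant activity.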
Assay [4] deals with Vaccinia virus. As to the kind of experiment: Minimum inhibitory concentration against vaccinia virus. The format is functional. The following applies: Orthopoxvirus vaccinia.
Assay [5] has as its system Vesicular stomatitis virus. As to the kind of experiment: Minimum inhibitory concentration against vesicular stomatitis virus. The format is functional.
The test system of assay [6] is Vero. Nature of the assay: Virus rating against vaccinia virus (vero cell line). The format is functional, Chlorocebus sabaeus. The gist of the method:
as §3

The test system of assay [7] is L929. As to the kind of experiment: Virus rating against vesicular stomatitis virus (L-929 cell line). The format is functional, Mus musculus. The gist of the method:
as §3

The subject of assay [8] is L929. As to the kind of experiment: Inhibitory concentration (reduction in cytopathic effect) against vesicular stomatitis virus (L-929 cell line). The format is functional, cell-based. The following applies: Mus musculus. Put shortly: as §2
The test system of assay [9] is L929. As to the kind of experiment: Minimum toxic concentration against vesicular stomatitis virus (L-929 cell line). The format is functional, Mus musculus. Put shortly: as §1
Assay [10] deals with L929. Nature of the assay: Inhibitory concentration (reduction in cytopathic effect) against vaccinia virus (L-929 cell line). The format is functional, cell-based. The following applies: Mus musculus. Put shortly: as §2
For assay [11], the system named is LLC-MK2. Nature of the assay: Minimum toxic concentration against yellow fever virus (MK2 cell line). The format is functional, Cercopithecidae. Put shortly: as §1
Assay [12] has as its system L929. Nature of the assay: Virus rating against vaccinia virus (L-929 cell line). The format is functional, Mus musculus. Put shortly:
as §3

Assay [13] relates to LLC-MK2. As to the kind of experiment: Virus rating against yellow fever virus (MK2 cell line); Evaluated by plaque reduction assay. The format is functional, cell-based. Conditions: Cercopithecidae. (In general: In a plaque reduction assay, fewer plaques than in the control indicate reduced infectivity or spread.)
The subject of assay [14] is LLC-MK2. As to the kind of experiment: Inhibitory concentration (reduction in cytopathic effect) against yellow fever virus (MK2 cell line). The format is functional, cell-based, Cercopithecidae. The following applies: Macaca mulatta. Put shortly: as §2
On the technique in general: Damage to the host cells serves as the signal in cytopathic effect assays.

Assay [15] relates to L929. Nature of the assay: Minimum toxic concentration against vaccinia virus (L-929 cell line). The format is functional, Mus musculus. The gist of the method:
as §1

Values after ≈ are worked out from the molar mass of the structure shown.

As usually defined, the IC50 is the point on the concentration scale where inhibition reaches its midpoint. Consider `NC(=O)[C@H]1C[C@@H](n2cnc3c(N)nccc32)C(O)[C@H]1O` (stereo partly drawn), for which the MTC50 in assay [1] came to 320 µg/mL. The compound further came in with an IC50 in assay [2] of 32 µg/mL (≈ 115 µM). For the same compound, in assay [3], the VR is recorded as 0.7.
As for `Nc1nccc2c1ncn2[C@@H]1C[C@H](CO)[C@H](O)C1O` (stereo partly drawn), the MIC in [4] and in assay [5] was 20 µg/mL (≈ 75.7 µM) throughout.
`Nc1nccc2c1ncn2[C@@H]1C[C@H](CBr)[C@H](O)C1O` (stereo partly drawn): the MTC50 in assay [1] and in assay [9] was 320 µg/mL throughout. The results for the VR in assay [6] and in [7] were 0.6 and 0.3, respectively. Besides, the IC50 came out at 87 µg/mL (≈ 266 µM) in assay [2] and 147 µg/mL (≈ 449 µM) in [8].
Regarding `OC[C@H]1C[C@@H](n2cnc3cnccc32)C(O)[C@H]1O` (stereo partly drawn), the IC50 in assay [10] came out at 7 µg/mL (≈ 28.1 µM); in [8], 49 µg/mL (≈ 197 µM); in assay [14] it was 70 µg/mL (≈ 281 µM). Also, the MTC50 is 100 µg/mL in [11], 79 µg/mL in [9] and 249 µg/mL in assay [15]. Besides, the VR is recorded as 0.7 in [7], 1 in assay [12] and “Evaluated by plaque reduction assay” in assay [13].
On to `Nc1nccc2c1ncn2[C@@H]1C[C@H](CCl)[C@H](O)C1O` (stereo partly drawn), for which the IC50 in [10] is 32 µg/mL (≈ 113 µM); in [8], 88 µg/mL (≈ 311 µM). For the same compound, the figures for the VR in assay [7] and in [12] were 0.4 and 0.6, respectively. Further, the MTC50 is 283 µg/mL in assay [9] and 90 µg/mL in [15].
On to `C[C@H]1C[C@@H](n2cnc3c(N)nccc32)C(O)[C@H]1O` (stereo partly drawn), for which the results for the MTC50 in assay [1], in [11] and in assay [9] were 100 µg/mL, 104 µg/mL and 100 µg/mL, respectively. In addition, the results for the VR in [6], in [7] and in [13] were 1.4, 1 and “Evaluated by plaque reduction assay”, respectively. Also, the IC50 is 3.1 µg/mL (≈ 12.5 µM) in [2], 100 µg/mL (≈ 403 µM) in assay [8] and 23 µg/mL (≈ 92.6 µM) in assay [14].
Consider `NC[C@H]1C[C@@H](n2cnc3c(N)nccc32)C(O)[C@H]1O` (stereo partly drawn), for which the MTC50 in assay [1] stood at 320 µg/mL. For the same compound, in assay [6], the VR is listed as 1. 18 µg/mL (≈ 68.4 µM) corresponded to half-maximal inhibition in [2] (IC50).
